Here are results for nine compounds from ChEMBL document CHEMBL1147884, “Further studies on the effect of lysine at the C-terminus of the Dmt-Tic opioid pharmacophore” (Bioorg Med Chem, 2007).

Starred links: 1 amine or outer side, 2 acyl side, 3 side chain; linkers in the order of their positions; H or OH if unused. Non-standard residues stand in square brackets, D forms with d. Residues, ends and D or L forms follow the SMILES beside them. *: point of attachment. Dmt = Cc1cc(O)cc(C)c1C[C@H](N)C(=O)O; εLys = N[C@@H](CCCCN[*:1])C(=O)[*:2]; Tic = O=C(O)[C@@H]1Cc2ccccc2CN1; NHBn = c1ccc(CN*)cc1; NHPh = c1ccc(N*)cc1

Experiment [1] concerns the target Mu-type opioid receptor (Rattus norvegicus, UniProt P33535). Kind of experiment: Displacement of [3H]DAMGO 2 from mu opioid receptor in Sprague-Dawley rat brain P2 synaptosomal membrane. Put shortly: (§1)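 Competition binding at equilibrium, 2.5 h at 23 °C, on rat brain P2 synaptosomes preincubated to remove endogenous opioids, stored at -80 °C in buffered 20% glycerol. Five to eight peptide doses, duplicate assays, 3-5 independent preparations. Filtration on polyethylenimine-soaked (0.1%) glass fibre filters, three washes in ice-cold buffered BSA; Ki by Cheng-Prusoff, mean ± SE.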

Experiment [2] deals with Delta-type opioid receptor (Rattus norvegicus, UniProt P33533). Kind of experiment: Displacement of [3H]deltorphin 2 from delta opioid receptor in Sprague-Dawley rat brain P2 synaptosomal membrane. In outline:
as §1
A general note: In a radioligand displacement assay an active substance lowers the binding of a labelled ligand.

The target of experiment [3] is T1, Opioid receptors; mu & delta (Rattus norvegicus) (UniProt P33533+P33535). The experiment can be described thus: Selectivity ratio of Ki for mu opioid receptor to Ki for delta opioid receptor. It is filed as protein assay.
T1 sequence (P33533 whole entry, looked up): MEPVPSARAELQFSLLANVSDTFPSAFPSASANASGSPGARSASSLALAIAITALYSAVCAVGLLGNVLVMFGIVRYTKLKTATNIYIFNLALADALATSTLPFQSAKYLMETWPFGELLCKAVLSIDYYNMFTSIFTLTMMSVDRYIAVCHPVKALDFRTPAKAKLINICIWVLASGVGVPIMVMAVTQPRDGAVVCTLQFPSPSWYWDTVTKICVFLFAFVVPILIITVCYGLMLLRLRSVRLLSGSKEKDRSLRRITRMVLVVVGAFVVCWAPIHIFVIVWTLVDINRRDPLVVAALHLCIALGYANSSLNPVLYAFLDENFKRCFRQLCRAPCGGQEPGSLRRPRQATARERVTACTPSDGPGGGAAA
T1 sequence (P33535 whole entry, looked up): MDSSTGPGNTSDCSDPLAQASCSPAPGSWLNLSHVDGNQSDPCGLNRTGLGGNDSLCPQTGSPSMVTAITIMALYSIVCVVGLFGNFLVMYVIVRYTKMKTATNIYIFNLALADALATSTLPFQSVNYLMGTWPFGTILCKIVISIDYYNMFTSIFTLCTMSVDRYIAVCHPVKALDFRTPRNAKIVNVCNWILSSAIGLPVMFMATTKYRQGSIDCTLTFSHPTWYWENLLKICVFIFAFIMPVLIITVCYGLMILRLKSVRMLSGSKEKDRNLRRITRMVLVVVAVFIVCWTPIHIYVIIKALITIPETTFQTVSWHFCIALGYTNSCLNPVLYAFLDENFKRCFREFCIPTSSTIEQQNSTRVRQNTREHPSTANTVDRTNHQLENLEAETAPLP
In experiment [4] the target is Delta-type opioid receptor (Mus musculus, UniProt P32300). The experiment can be described thus: Antagonist activity at delta opioid receptor in mouse vas deferens assessed as inhibition of electrically-stimulated contraction. It is filed as functional, tissue-based. The conditions noted are these: read-out: pA2 (converted). In outline:
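Single mouse vas deferens in organ bath, balanced salt physiological buffer pH 7.5, electrically stimulated. Antagonism measured against δ-agonist deltorphin II; pA2 derived by Schild plot (method of Kosterlitz and Watt).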

Experiment [5] addresses Mu-type opioid receptor (Cavia porcellus, UniProt P97266). Kind of experiment: Agonist activity at mu opioid receptor in Hartley guinea pig ileum assessed as inhibition of electrically-stimulated contraction. It is filed as functional, tissue-based. Put shortly:
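Myenteric plexus-longitudinal muscle strips (2-3 cm) from small intestine of male Hartley guinea pigs in organ bath, physiological buffer pH 7.5. Inhibition of electrically evoked contraction; IC50 (nM) from dose-response curves, mean ± SE of five or six separate tissue assays; endomorphin-2 as internal standard.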

Experiment [6] has as its target T1, Opioid receptors; mu & delta (Rattus norvegicus). Kind of experiment: Selectivity ratio of Ki for rat delta opioid receptor to Ki for rat mu opioid receptor. It counts as protein assay.

As a reminder, the Ki is a measure of affinity in units of concentration, obtained from inhibition or displacement. The low end stands for higher affinity, the high end for lower affinity. By IC50 is commonly meant the concentration that inhibits the measured activity by half.

Chain of Delta-type opioid receptor (Rattus norvegicus, UniProt P33533) (P33533 whole entry): as the sequence (P33533 whole entry, looked up) above
Chain of Mu-type opioid receptor (Rattus norvegicus, UniProt P33535) (P33535 whole entry): as the sequence (P33535 whole entry, looked up) above
Chain of Mu-type opioid receptor (Cavia porcellus, UniProt P97266) (P97266 whole entry): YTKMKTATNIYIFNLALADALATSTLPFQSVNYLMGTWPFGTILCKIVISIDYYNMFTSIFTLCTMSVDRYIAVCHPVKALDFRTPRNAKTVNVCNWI
Chain of Delta-type opioid receptor (Mus musculus, UniProt P32300) (P32300 whole entry): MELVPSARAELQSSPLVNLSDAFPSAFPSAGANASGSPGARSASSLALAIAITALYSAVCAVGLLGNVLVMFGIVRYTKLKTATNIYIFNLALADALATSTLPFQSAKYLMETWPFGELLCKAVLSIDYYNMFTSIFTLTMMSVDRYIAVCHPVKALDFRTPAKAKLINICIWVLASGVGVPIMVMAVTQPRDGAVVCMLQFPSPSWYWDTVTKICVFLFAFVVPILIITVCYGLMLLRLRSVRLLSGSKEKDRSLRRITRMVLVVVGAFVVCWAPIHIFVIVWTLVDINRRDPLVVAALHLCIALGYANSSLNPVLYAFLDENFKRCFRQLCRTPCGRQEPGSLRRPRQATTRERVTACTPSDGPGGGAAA

Take `CC(=O)N[C@@H](CCCCNC(=O)[C@@H]1Cc2ccccc2CN1C(=O)[C@@H](N)Cc1c(C)cc(O)cc1C)C(=O)Nc1ccccc1`: the Ki is 2.57 nM in experiment [1] and 0.22 nM in experiment [2]. Also, the Ratio Ki in experiment [3] stood at 11.7. Also, the Kb in experiment [4] was 6.61 nM. Further, in experiment [5], the IC50 was 486 nM.
In the case of `Cc1cc(O)cc(C)c1C[C@H](N)C(=O)N1Cc2ccccc2C[C@H]1C(=O)NCCCC[C@H](NC(=O)OCc1ccccc1)C(=O)Nc1ccccc1`, the Ki in experiment [1] turned out to be 2.67 nM; in experiment [2], 0.47 nM. Besides, the Ratio Ki in experiment [3] worked out at 5.7. In experiment [4], the Kb was 5.89 nM. Also, in experiment [5], the IC50 was determined as 711 nM.
On to `Cc1cc(O)cc(C)c1C[C@H](N)C(=O)N1Cc2ccccc2C[C@H]1C(=O)NCCCC[C@H](N)C(=O)NCc1ccccc1` (H-[Dmt]-[Tic]-[εLys]-NHBn), for which the Ki came to 0.6 nM in experiment [1] and 1 nM in experiment [2]. Moreover, the Kb in experiment [4] was 15.5 nM. Moreover, the 50% inhibitory concentration (IC50) in experiment [5] stood at 553 nM. Also, the Ratio Ki in experiment [6] worked out at 1.7.
For `Cc1cc(O)cc(C)c1C[C@H](N)C(=O)N1Cc2ccccc2C[C@H]1C(=O)NCCCC[C@H](NC(=O)OCc1ccccc1)C(=O)NCc1ccccc1`, the inhibition constant (Ki) in experiment [1] was 3.15 nM; in experiment [2], 0.53 nM. Also, in experiment [3], the Ratio Ki is 5.9. Further, the Kb in experiment [4] is 5.37 nM. Moreover, the 50% inhibitory concentration (IC50) in experiment [5] was found to be 1450 nM.
Regarding `Cc1cc(O)cc(C)c1C[C@H](N)C(=O)N1Cc2ccccc2C[C@H]1C(=O)NCCCC[C@H](N)C(=O)Nc1ccccc1` (H-[Dmt]-[Tic]-[εLys]-NHPh), the inhibition constant Ki was determined as 0.89 nM in experiment [1] and 2.02 nM in experiment [2]. For the same compound, the Kb in experiment [4] is 12 nM. Moreover, the half-inhibitory concentration (IC50) in experiment [5] is 515 nM. Also, in experiment [6], the Ratio Ki turned out to be 2.3.
Turning to `CC(=O)N[C@@H](CCCCNC(=O)[C@@H]1Cc2ccccc2CN1C(=O)[C@@H](N)Cc1c(C)cc(O)cc1C)c1nc2ccccc2[nH]1`, the inhibition constant Ki came out at 0.99 nM in experiment [1] and 0.21 nM in experiment [2]. Moreover, the Ratio Ki in experiment [3] came to 4.7. In addition, the Kb in experiment [4] is 7.59 nM. For the same compound, in experiment [5], the IC50 amounted to 610 nM.
With `Cc1cc(O)cc(C)c1C[C@H](N)C(=O)N1Cc2ccccc2C[C@H]1C(=O)NCCCC[C@H](N)c1nc2ccccc2[nH]1`, the inhibition constant (Ki) in experiment [1] is 1.02 nM; in experiment [2], 2.64 nM. Further, the Kb in experiment [4] was 8.13 nM. Also, the IC50 in experiment [5] amounted to 434 nM. For the same compound, in experiment [6], the Ratio Ki stood at 2.6.
Consider `CC(=O)N[C@@H](CCCCNC(=O)[C@@H]1Cc2ccccc2CN1C(=O)[C@@H](N)Cc1c(C)cc(O)cc1C)C(=O)NCc1ccccc1`, for which the Ki worked out at 3.43 nM in experiment [1] and 0.21 nM in experiment [2]. In addition, in experiment [3], the Ratio Ki was 16.3. Moreover, the Kb in experiment [4] was 8.51 nM. In experiment [5], the half-inhibitory concentration (IC50) came to 1990 nM.
Regarding `Cc1cc(O)cc(C)c1C[C@H](N)C(=O)N1Cc2ccccc2C[C@H]1C(=O)NCCCC[C@H](NC(=O)OCc1ccccc1)c1nc2ccccc2[nH]1`, the Ki in experiment [1] stood at 2.78 nM; in experiment [2] it was 0.86 nM. Besides, the Ratio Ki in experiment [3] was found to be 3.2. For the same compound, the Kb in experiment [4] is 15.1 nM. Besides, in experiment [5], the concentration for half-maximal inhibition (IC50) came out at 618 nM.
